Measurements from ChEMBL document CHEMBL4811272, “A new sulfated triterpene glycoside from the sea cucumber Colochirus quadrangularis, and evaluation of its antifungal, antitumor and immunomodulatory activities” (Bioorg Med Chem, 2021).
Active and inactive are the calls of the source. No cut-off for these calls is given here.

Tests used:
[1] = system: HCT-116; test: Cytotoxicity against human HCT-116 cells assessed as reduction in cell viability by sulforhodamine B assay; format: functional, cell-based
Method in brief: (§1)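 Cells were kept in RPMI-1640 with 10% FBS, 2 mM L-glutamine, 50 μM β-mercaptoethanol and penicillin/streptomycin, at 37 °C in 5% CO2. SRB assay used 100, 10, 1, 0.1 and 0.01 μM, each in triplicate. Percent inhibition was calculated against solvent control OD. IC50 came from Logit curve fitting and is the mean of three independent experiments.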

[2] = system: MCF7; test: Cytotoxicity against human MCF7 cells assessed as reduction in cell viability by sulforhodamine B assay; format: functional, cell-based; method in brief: as §1
[3] = system: Candida parapsilosis; test: Antifungal activity against clinical strain Candida parapsilosis by microplate reader assay; format: functional; settings: Lodderomyces parapsilosis
Method in brief: (§2)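 Broth microdilution read by optical density at 630 nm. MIC80 is the first well with about 80% less growth than the drug-free well. Each concentration was run in three replicate wells, and values are means of three independent experiments.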

[4] = system: Mus musculus; test: Immunomodulatory activity in cyclophosphamide-immunosuppressed KM mouse assessed as improved thymus index in at 50 to 500 mg/kg, IG once daily measured after 14 days; format: functional, organism-based; settings: dose 50-500 mg/kg, time 14.0 day
Method in brief: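 KM mice dosed intragastrically at 5, 50 or 500 mg/kg; vehicle 0.5% CMC-Na. After five doses, immunized i.p. with 0.2 mL 20% rabbit erythrocytes, and dosing continued for 8 days. CTX 30 mg/kg i.p. on days 2, 4 and 6 after immunization. 1 h after the last dose, spleen and thymus weighed; index in g/kg. n = 8.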

[5] = system: Candida albicans; test: Antifungal activity against Candida albicans ATCC 76615 by microplate reader assay; format: functional; settings: ATTCC76615; method in brief: as §2
[6] = system: Bel-7402; test: Antitumor activity against human Bel-7402 cells implanted in BALB/c-nu mouse assessed as tumor growth inhibition at 5 mg/kg, IG administered everyday for 7 days relative to control; format: functional; settings: Bel-7402, po, 168 h, time 7 day, read-out: TGI
[7] = system: SPC-A4; test: Cytotoxicity against human SPC-A4 cells assessed as reduction in cell viability by sulforhodamine B assay; format: functional, cell-based; method in brief: as §1
[8] = system: CCRF S-180; test: Antitumor activity against mouse S-180 cells implanted in KM mouse assessed as tumor growth inhibition at 50 mg/kg, IG administered everyday for 7 days relative to control; format: functional; settings: CCRF S-180, po, 168 h, time 7 day, read-out: TGI
Method in brief: (§3)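 S-180 or H22 cells, about 2.5 × 10⁶ per mouse, injected s.c. in the right axilla of wild-type KM mice. Randomized after 24 h and dosed intragastrically for 7 days; sacrificed 24 h after the last dose. TGI = (W_C − W_T)/W_C × 100% from average tumor weight. n = 8; one-way ANOVA vs vehicle.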

[9] = system: Cryptococcus neoformans; test: Antifungal activity against Cryptococcus neoformans ATCC 32609 by microplate reader assay; format: functional; settings: ATTCC32609; method in brief: as §2
[10] = system: Bel-7402; test: Antitumor activity against human Bel-7402 cells implanted in BALB/c-nu mouse assessed as T/C ratio at 5 mg/kg, IG administered everyday for 7 days relative to control; format: functional; settings: time 7 day
[11] = system: Bel-7402; test: Cytotoxicity against human Bel-7402 cells assessed as reduction in cell viability by sulforhodamine B assay; format: functional, cell-based; method in brief: as §1
[12] = system: H22; test: Antitumor activity against mouse H22 cells implanted in KM mouse assessed as tumor growth inhibition at 0.5 mg/kg, IG administered everyday for 7 days relative to control; format: functional; settings: H22, po, 168 h, time 7 day, read-out: TGI; method in brief: as §3
[13] = system: HMEC-1; test: Antiproliferative activity against human HMEC-1 cells assessed as inhibition of proliferation by SRB method; format: functional, cell-based
Method in brief: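 HMEC-1 endothelial cells seeded and exposed to compound. Proliferation read by SRB and migration by Transwell. IC50 calculated from three independent experiments.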

[14] = system: Candida tropicalis; test: Antifungal activity against clinical strain Candida tropicalis by microplate reader assay; format: functional; method in brief: as §2
[15] = system: HL-60; test: Cytotoxicity against human HL-60 cells assessed as reduction in cell viability by sulforhodamine B assay; format: functional, cell-based; method in brief: as §1
[16] = target: Platelet-derived growth factor receptor beta (Mus musculus, UniProt P05622); test: Inhibition of PDGFRbeta in mouse NIH/3T3 cells assessed as reduction of PDGF-BB-stimulated phosphorylation; format: cell-based
Method in brief: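 NIH/3T3 fibroblasts transfected to overexpress VEGFR-2 or PDGFR-β, starved 24 h, then given compound. Stimulation: VEGF 500 ng/mL for VEGFR-2 cells, PDGF-BB 150 ng/mL for PDGFR-β cells. Cells fixed in 4% paraformaldehyde and probed with PY-99 anti-phosphotyrosine, secondary IgG and HRP-avidin. OD 405 nm read after ABTS; IC50 from three independent experiments.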

[17] = system: Bel-7402; test: Antitumor activity against human Bel-7402 cells implanted in BALB/c-nu mouse assessed as T/C ratio at 100 mg/kg, IG administered everyday for 7 days relative to control; format: functional; settings: time 7 day
[18] = system: H22; test: Antitumor activity against mouse H22 cells implanted in KM mouse assessed as tumor growth inhibition at 50 mg/kg, IG administered everyday for 7 days relative to control; format: functional; settings: H22, po, 168 h, time 7 day, read-out: TGI; method in brief: as §3

Platelet-derived growth factor receptor beta, sequence (P05622 whole entry): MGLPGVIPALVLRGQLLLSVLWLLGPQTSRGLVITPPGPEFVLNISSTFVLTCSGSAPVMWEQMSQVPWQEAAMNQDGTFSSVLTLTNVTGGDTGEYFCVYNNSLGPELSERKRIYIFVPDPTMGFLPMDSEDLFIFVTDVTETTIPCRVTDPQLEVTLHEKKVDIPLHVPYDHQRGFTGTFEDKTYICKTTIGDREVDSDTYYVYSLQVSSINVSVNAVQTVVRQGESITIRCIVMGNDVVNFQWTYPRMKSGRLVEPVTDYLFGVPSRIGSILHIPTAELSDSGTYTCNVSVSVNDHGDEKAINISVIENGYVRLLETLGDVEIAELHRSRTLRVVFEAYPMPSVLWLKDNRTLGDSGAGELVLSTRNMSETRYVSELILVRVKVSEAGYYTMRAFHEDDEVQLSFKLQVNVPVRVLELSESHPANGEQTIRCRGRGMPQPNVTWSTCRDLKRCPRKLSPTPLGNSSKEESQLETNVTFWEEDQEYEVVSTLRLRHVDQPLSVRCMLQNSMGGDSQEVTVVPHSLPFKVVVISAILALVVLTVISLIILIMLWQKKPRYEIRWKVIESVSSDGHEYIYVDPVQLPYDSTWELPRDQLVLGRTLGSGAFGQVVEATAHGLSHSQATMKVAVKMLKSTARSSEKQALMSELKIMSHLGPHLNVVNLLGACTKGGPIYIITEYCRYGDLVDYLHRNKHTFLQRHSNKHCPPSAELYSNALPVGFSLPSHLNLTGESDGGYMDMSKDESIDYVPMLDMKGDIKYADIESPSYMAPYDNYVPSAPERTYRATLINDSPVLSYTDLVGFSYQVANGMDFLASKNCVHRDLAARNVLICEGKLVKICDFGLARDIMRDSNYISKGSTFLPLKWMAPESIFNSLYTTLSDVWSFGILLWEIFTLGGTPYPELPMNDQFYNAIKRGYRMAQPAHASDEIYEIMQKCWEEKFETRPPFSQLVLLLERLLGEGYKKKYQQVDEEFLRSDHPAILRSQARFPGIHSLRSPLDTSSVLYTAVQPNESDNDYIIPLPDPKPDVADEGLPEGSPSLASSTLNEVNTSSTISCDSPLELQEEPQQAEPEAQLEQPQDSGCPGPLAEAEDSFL

## C=C(C)CCC[C@]1(C)OC(=O)[C@]23CC[C@@H]4C(=CCC5C(C)(C)[C@@H](O[C@@H]6OC[C@@H](OS(=O)(=O)[O-])[C@H](O)[C@H]6O[C@@H]6O[C@H](C)[C@@H](O[C@@H]7OC[C@@H](O)[C@H](O[C@@H]8O[C@H](CO)[C@@H](O)[C@H](OC)[C@H]8O)[C@H]7O)[C@H](O)[C@H]6O)CC[C@@]54C)[C@]2(C)C[C@H](OC(C)=O)[C@@H]31.[Na+] (stereo partly drawn)
[1]
  IC50: 1360 nM
[2]
  IC50: 2030 nM
[3]
  MIC80: 4 µg/mL
[4]
  Activity: Active
[5]
  MIC80: 4 µg/mL
[6]
  inhibition in vivo at 5 mg/kg: 50.1%
[7]
  IC50: 1500 nM
[8]
  inhibition in vivo at 50 mg/kg: 55.5%
[9]
  MIC80: 16 µg/mL
[10]
  T/C: 45%
[11]
  IC50: 1450 nM
[12]
  inhibition in vivo at 0.5 mg/kg: 22.1%
[13]
  IC50: 1600 nM
[14]
  MIC80: 8 µg/mL
[15]
  IC50: 600 nM
[16]
  IC50: 4800 nM
[17]
  T/C: 20%
[18]
  inhibition in vivo at 50 mg/kg: 43.3%
